Activity calls are given as the source filed them. No cut-off for these calls is given here. Bounds are passed on as bounds.

Assay [1] concerns PBMC. The assay can be described thus: Induction of IL10 production in human PBMC at 1 ug/ml after 48 hrs by ELISA. Format: functional, cell-based. Summed up: (§1)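 PBMCs were isolated from heparinized venous blood by Ficoll-Hypaque density gradient centrifugation. Cells were cultured at 1 × 10^6/mL in RPMI 1640 with 10% fetal calf serum, with or without compound at 1 or 10 µg/mL, for 48 h at 37 °C. Cytokines in the culture supernatants were measured by commercial ELISA kits.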

Assay [2] deals with PBMC. As to the kind of experiment: Induction of TNFalpha production in human PBMC at 10 ug/ml after 48 hrs by ELISA. It is filed as functional. The method in brief:
as §1
(ELISA stands for enzyme-linked immunosorbent assay.)

Assay [3] deals with PBMC. As to the kind of experiment: Induction of IL12 production in human PBMC at 1 ug/ml after 48 hrs by ELISA. It is filed as functional. The method in brief:
as §1

For assay [4], the system named is PBMC. As to the kind of experiment: Induction of IL6 production in human PBMC at 1 ug/ml after 48 hrs by ELISA. It is filed as functional. The method in brief:
as §1

Assay [5] concerns PBMC. The assay can be described thus: Induction of IFN-gamma production in human PBMC at 1 ug/ml after 48 hrs by ELISA. It is filed as functional, cell-based. The method in brief:
as §1

For assay [6], the system named is PBMC. As to the kind of experiment: Induction of IL4 production in human PBMC at 10 ug/ml after 48 hrs by ELISA. Format: functional, cell-based. Summed up: as §1
The subject of assay [7] is PBMC. The assay can be described thus: Induction of IFN-gamma production in human PBMC at 10 ug/ml after 48 hrs by ELISA. It is filed as functional, cell-based. Summed up:
as §1

Assay [8] deals with PBMC. The assay can be described thus: Induction of IL12 production in human PBMC at 10 ug/ml after 48 hrs by ELISA. It is filed as functional. The method in brief: as §1
Assay [9] concerns PBMC. As to the kind of experiment: Induction of TNFalpha production in human PBMC at 1 ug/ml after 48 hrs by ELISA. It is filed as functional. The method in brief:
as §1

Assay [10] concerns PBMC. As to the kind of experiment: Induction of IL6 production in human PBMC at 10 ug/ml after 48 hrs by ELISA. It is filed as functional. Summed up: as §1
The subject of assay [11] is PBMC. As to the kind of experiment: Induction of IL4 production in human PBMC at 1 ug/ml after 48 hrs by ELISA. It is filed as functional, cell-based. The method in brief:
as §1

Assay [12] deals with PBMC. As to the kind of experiment: Induction of IL10 production in human PBMC at 10 ug/ml after 48 hrs by ELISA. It is filed as functional, cell-based. Summed up: as §1

Turning to `C[C@H]1C(=O)CC[C@@H]2[C@]1(C)CC[C@H]1[C@@]2(C)CC[C@@]2(C)[C@@H]3CC(C)(C)CC[C@]3(CO)CC[C@]12C` [CANOPHYLLOL], the result in assay [1], in assay [5], in [6], in [7], in assay [11] and in assay [12] was inactive. The Activity is 322.9 pg/mL in assay [2]; 47.3 pg/mL in assay [3]; 2579.3 pg/mL in [4]; 104.3 pg/mL in [8]; 132.5 pg/mL in [9]; 2579.2 pg/mL in assay [10].
Regarding `CC(=O)OC[C@]12[C@H](OC(=O)c3ccccc3)[C@H](OC(C)=O)[C@@H]3[C@@H](OC(C)=O)[C@@]14O[C@@]3(C)COC(=O)c1cccnc1C(C)C(C)C(=O)O[C@@H]([C@H](OC(C)=O)[C@@H]2OC(=O)c1ccccc1)[C@]4(C)O` (some centres undefined) [EBENIFOLINE E III], the outcome in assay [1], in assay [5], in assay [6], in [7], in [11] and in assay [12] was inactive. In addition, the Activity in [2], in assay [3], in assay [4], in [8], in assay [9] and in assay [10] was less than 7.8 pg/mL in each case.
In the case of `CC1(C)[C@@H](O)CC[C@]2(C)[C@H]3CC=C4[C@H]5C[C@](C)(C(=O)O)CC[C@]5(C)CC[C@@]4(C)[C@]3(C)CC[C@@H]12` [EPIKATONIC ACID], the result in [1], in assay [5], in assay [6], in assay [7], in assay [11] and in assay [12] was inactive. Also, the Activity is less than 7.8 pg/mL in assay [2]; less than 7.8 pg/mL in assay [3]; 16.2 pg/mL in [4]; less than 7.8 pg/mL in assay [8]; less than 7.8 pg/mL in [9]; 22.9 pg/mL in assay [10].
As for `C[C@@H]1O[C@@H](O[C@@H]2[C@@H](O)[C@H](OCCc3ccc(O)c(O)c3)O[C@H](COC(=O)/C=C/c3ccc(O)c(O)c3)[C@H]2O)[C@H](O)[C@H](O)[C@H]1O` [ISOACTEOSIDE], the outcome in assay [1], in assay [5], in [6], in assay [7], in [11] and in assay [12] was inactive. Further, the Activity in [2] is less than 7.8 pg/mL; in [3], less than 7.8 pg/mL; in [4], 101.5 pg/mL; in assay [8], less than 7.8 pg/mL; in assay [9], less than 7.8 pg/mL; in [10], 175.5 pg/mL.
In the case of `CC(C)c1cc2c(cc1O)[C@@]1(C)CCC[C@](C)(C(=O)O)[C@@H]1CC2` [LAMBERTIC ACID], the result in assay [1], in [5], in assay [6], in assay [7], in assay [11] and in assay [12] was inactive. In addition, the Activity in assay [2] is less than 7.8 pg/mL; in [3], less than 7.8 pg/mL; in assay [4], 59.8 pg/mL; in [8], less than 7.8 pg/mL; in assay [9], less than 7.8 pg/mL; in [10], 1454.4 pg/mL.
With `CC(=O)OC[C@]12[C@H](OC(C)=O)[C@H](OC(C)=O)[C@@H]3[C@@H](OC(C)=O)[C@@]14O[C@@]3(C)COC(=O)c1cccnc1C(C)C(C)C(=O)O[C@@H]([C@H](OC(C)=O)[C@@H]2OC(=O)c1ccccc1)[C@]4(C)O` (some centres undefined) [MAYTEINE], the outcome in [1], in assay [5], in assay [6], in assay [7], in assay [11] and in assay [12] was inactive. In addition, the Activity turned out to be 24.6 pg/mL in [2]; 14.3 pg/mL in assay [3]; 1245.2 pg/mL in assay [4]; 14.7 pg/mL in [8]; 22 pg/mL in assay [9]; 1576.2 pg/mL in assay [10].
For the compound `COc1c(O)cc(-c2oc3cc(O)cc(O)c3c(=O)c2O)cc1O` [MEARNSETIN], the result in [1], in [5], in assay [6], in [7], in [11] and in assay [12] was inactive. Moreover, the Activity in [2] is less than 7.8 pg/mL; in assay [3], 14.3 pg/mL; in assay [4], 783.6 pg/mL; in assay [8] it was less than 7.8 pg/mL; in assay [9], 31.3 pg/mL; in assay [10], 203.4 pg/mL.
`COc1c(O)cc([C@H]2Oc3c(c(O)cc(O)c3[C@H]3c4c(O)cc(O)cc4O[C@H](c4ccc(O)cc4)[C@@H]3O)C[C@H]2O)cc1O` [OURATEAPROANTHOCYANIDIN A]: the outcome in assay [1], in assay [5], in assay [6], in assay [7], in assay [11] and in assay [12] was inactive. The Activity in [2] is less than 7.8 pg/mL; in [3] it was less than 7.8 pg/mL; in [4], 28.1 pg/mL; in assay [8] it was less than 7.8 pg/mL; in assay [9], less than 7.8 pg/mL; in [10], 174.4 pg/mL.
Regarding `C[C@@H]1[C@@]23CC[C@H]4[C@@](C)(CC[C@@]5(C)[C@@H]6C[C@](C)(C(=O)O)CC[C@]6(C)CC[C@]45C)[C@@H]2CC[C@@]1(O)OC3` [SALASPERMIC ACID], the result in assay [1], in assay [5], in [6], in assay [7], in [11] and in [12] was inactive. Also, the Activity is less than 7.8 pg/mL in assay [2]; 21.6 pg/mL in [3]; 857.3 pg/mL in [4]; less than 7.8 pg/mL in [8]; 54.5 pg/mL in assay [9]; 109.6 pg/mL in assay [10].
Take `C[C@@H]1[C@H]2C3=CC[C@@H]4[C@@]5(C)CC[C@@H](O)C(C)(C)[C@@H]5CC[C@@]4(C)[C@]3(C)CC[C@@]2(C)[C@@H](O)C[C@H]1C(=O)O` [TRIPTOCALLIC ACID A]: the result in assay [1], in assay [5], in assay [6], in assay [7], in assay [11] and in [12] was inactive. The Activity is less than 7.8 pg/mL in [2]; less than 7.8 pg/mL in [3]; 705.7 pg/mL in assay [4]; less than 7.8 pg/mL in [8]; less than 7.8 pg/mL in [9]; 10.6 pg/mL in assay [10].
Regarding `CC1(C)[C@H](O)CC[C@]2(C)[C@H]3CC=C4[C@@H]5C[C@](C)(C(=O)O)C[C@H](O)[C@]5(C)CC[C@@]4(C)[C@]3(C)CC[C@@H]12` [TRIPTOCALLIC ACID D], the result in assay [1], in assay [5], in assay [6], in [7], in [11] and in [12] was inactive. Also, the Activity is less than 7.8 pg/mL in assay [2]; less than 7.8 pg/mL in assay [3]; 793.2 pg/mL in [4]; less than 7.8 pg/mL in assay [8]; less than 7.8 pg/mL in assay [9]; less than 7.8 pg/mL in assay [10].
Regarding `CC1(C)C(=O)CC[C@]2(C)[C@H]3CC=C4[C@@H]5C[C@]6(C)C[C@@H](OC6=O)[C@]5(C)CC[C@@]4(C)[C@]3(C)CC[C@@H]12` [WILFORLIDE B], the result in assay [1], in assay [5], in assay [6], in [7], in assay [11] and in [12] was inactive. Also, the Activity is less than 7.8 pg/mL in [2]; less than 7.8 pg/mL in assay [3]; 1477.6 pg/mL in [4]; less than 7.8 pg/mL in [8]; less than 7.8 pg/mL in assay [9]; 451.1 pg/mL in assay [10].

The values above are taken from ChEMBL document CHEMBL1148955, “Chemical constituents from the Colombian medicinal plant Maytenus laevis” (2004).
